High-throughput results (PubChem BioAssay)
Most compounds without a hit are left out; they make up all but 4.3% or so of the library.
ALR inh: human ALR oxidase inhibition via reduced H2O2; purified ALR, DTT oxidation, H2O2 HRP-luminol luminescence; 290,000 compounds, 3.8% hits; P55789; AID 485317; inhibition, % (test concentration not listed);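 active means mean replicate inhibition above about 79%, with every replicate also reaching it, limit read from the data; inconclusive means only one of the two criteria met; inactive means mean below limit and not every replicate reaching it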
Target sequence (P55789 whole entry, looked up): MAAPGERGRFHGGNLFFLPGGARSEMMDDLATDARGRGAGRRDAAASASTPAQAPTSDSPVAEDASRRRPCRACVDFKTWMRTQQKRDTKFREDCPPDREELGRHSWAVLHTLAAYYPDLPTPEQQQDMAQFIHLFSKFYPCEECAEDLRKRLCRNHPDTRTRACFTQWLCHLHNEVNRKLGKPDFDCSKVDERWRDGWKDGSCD
DYRK1A inh: Dyrk1A (rat) kinase inhibition | Q63470 | ADP-Glo luminescence, NFATc1 peptide | inhibition, % at 12.5 µM | 310,000 compounds, 0.43% hits | AID 504441; in the data active means inhibition above about 50%
CAL PDZ FP-1: inhibitors of human CAL PDZ peptide binding. Q9HD26. purified CAL PDZ, TMR-peptide fluorescence polarization, 1 h. inhibition, % at 20 µM. 330,000 compounds, 0.02% hits. AID 504414;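 active means highest replicate inhibition of at least 40%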
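Test system: tagged CAL PDZ domain / Buffer or medium: sodium phosphate/NaCl buffer pH 7.4 with TCEP, IgG, Thesit / Reagent: TMR-labelled reporter peptide T*-PRC34 bound in PDZ groove / Compound dosing: single point, 20 µM / Schedule: 1 h incubation at room temperature before polarization reading / Technique: fluorescence polarization (mP) / Benchmarks: unlabelled peptide, DMSO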
Rtt109 Vps75: blocks Candida albicans Rtt109/Vps75 acetyltransferase activity. inhibition, % at 34.9 µM. 330,000 compounds, 0.16% hits. purified Rtt109/Vps75, ThioGlo CoA-SH fluorescence, 4 h. Q5AAJ8;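 active means inhibition of at least 50% in every replicate; inconclusive means best replicate reaches 50% inhibition but some replicates fall short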
Target sequence (Q5AAJ8 whole entry, looked up): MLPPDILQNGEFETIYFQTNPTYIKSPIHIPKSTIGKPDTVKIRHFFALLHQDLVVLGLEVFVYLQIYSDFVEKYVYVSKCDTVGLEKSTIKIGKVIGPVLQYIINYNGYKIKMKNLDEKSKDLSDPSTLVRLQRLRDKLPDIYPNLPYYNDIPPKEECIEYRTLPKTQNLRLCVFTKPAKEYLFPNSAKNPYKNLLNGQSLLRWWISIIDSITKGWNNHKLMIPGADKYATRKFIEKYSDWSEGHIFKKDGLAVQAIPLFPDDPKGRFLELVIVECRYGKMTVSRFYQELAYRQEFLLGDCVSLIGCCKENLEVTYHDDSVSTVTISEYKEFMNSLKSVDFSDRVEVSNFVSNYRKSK
CAL PDZ FP-2: CAL PDZ (human) peptide binding inhibition. Q9HD26. purified CAL PDZ, TMR-peptide fluorescence polarization, 1 h. inhibition, % at 24.9 µM. 300,000 compounds, 0.92% hits. AID 602252;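 active means mean inhibition of at least 30% with at least half of replicates also reaching 30%; inconclusive means no clear call, values can overlap the other calls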
Of the large screens only hits and unclear results are named; the others gave an inactive call.

CC(=O)c1cc(CC=C(C)C)c(O)cc1O	ALR inh 83.5 (no result: CAL PDZ FP-2)
COc1ccc(N2C(=O)CCC(C(=O)N3CCCCC3)C2c2ccc(F)cc2)cc1 (stereo not drawn)	CAL PDZ FP-2 59.2
CN(C)c1ccc(NC(=O)CN2CCN(CC(=O)Nc3ccc(F)cc3)CC2)cc1	ALR inh 98.9
COc1ccc(S(=O)(=O)N2CCN(CC(=O)c3ccc(O)c(O)c3)CC2)cc1	ALR inh 99
CCN(CCO)c1ccc(N=Nc2cc(C)[nH]n2)cc1	ALR inh 84.1
Cc1nc(NC(=O)CSc2ccc(-c3nc4ccccc4[nH]3)cn2)sc1C	ALR inh 98.7
O=C(Cc1ccccc1)NCC(=O)N1CCc2ccccc2C1	none
CCn1c(SCC(=O)Nc2cccc(C(C)=O)c2)nnc1C(C)C	ALR inh 99
Cc1cc2oc(=O)cc(CN3CCOCC3)c2cc1C(C)C	CAL PDZ FP-2 62
CCOc1cc(/C=N/NC(=O)c2ccccc2-n2cccc2)ccc1O	ALR inh 98.8 (no result: DYRK1A inh)
N/C(=N\O)c1ccc(N2CCN(c3ncccc3C(F)(F)F)CC2)nc1	ALR inh 91.2 (no result: CAL PDZ FP-2)
COc1ccc(/C=N/NC(=O)CNc2n[nH]c(=O)[nH]c2=O)cc1OC	none
CC(C)=C(NC(=O)c1ccccc1)C(=O)Nc1cccc(C)c1	none
C=CCN1C(=O)CS/C1=N/c1nccs1	none
Cc1ccc(-n2c(N)c(C(=O)NCc3ccco3)sc2=S)cc1	none
CC(C)c1ccc(NC2CCCN(C(=O)CCN3CCOCC3)C2)cc1 (stereo not drawn)	none
CC1CCCN(C(=O)COc2ccc(-c3ccccc3)cc2)C1 (stereo not drawn)	none (no result: Rtt109 Vps75)
O=c1[nH][nH]c(C(F)(F)F)c1/C=N/N1CCOCC1	none
COc1ccc2cc(-c3[nH]ncc3CN3CCCN(c4ccccc4)CC3)ccc2c1	none (no result: Rtt109 Vps75)
O=C(c1cc(COc2c(F)cccc2F)on1)N(Cc1ccccc1)CC1CC1	CAL PDZ FP-2 63.7
O=C(CCN1CCCCO1)N1CCCC(Nc2ccc(F)cc2)C1 (stereo not drawn)	ALR inh 94.7
Cc1cccc(CCNC(=O)CCc2nnc(CCc3ccccc3)o2)n1	none
O=C(c1ccc(NS(=O)(=O)c2ccccc2)cc1)N1CCOCC1	none
COc1ccc(C(=O)N2CCCC(Nc3ccc(C)c(C)c3)C2)cc1 (stereo not drawn)	ALR inh 98
Cc1ccc(-c2nc(CS(=O)CC(=O)N3CCN(c4ccc(F)cc4)CC3)c(C)o2)cc1 (stereo not drawn)	ALR inh 98.5
COc1cccc(/C=N/n2c(-c3cc(C)[nH]n3)n[nH]c2=S)c1O	ALR inh 97.7
Cc1nnc(SCC(=O)Nc2ccc(C(N)=O)cc2)n1-c1ccccc1	none
COc1cc(O)cc2occ(-c3ccc(O)cc3)c(=O)c12	ALR inh 98
CCOc1c(C=C(C#N)C#N)c2ccccc2n1CC	ALR inh 99
COc1ccc(S(=O)(=O)Nc2ccc(S(=O)(=O)N3CCCCC3)cc2)cc1	ALR inh 97
COc1cccc(-c2nc(CS(=O)CC(=O)NCCCOC(C)C)c(C)o2)c1 (stereo not drawn)	ALR inh 99
CCOC(=O)CCSc1nnc(-c2cccnc2)n1-c1ccccc1OC	CAL PDZ FP-2 67
CC1CC/C(=N/Nc2ccccc2)C(=O)N1 (stereo not drawn)	ALR inh 99
COc1ccc(NC2CCCN(Cc3cccc4cnccc34)C2)cc1OC (stereo not drawn)	ALR inh 95 (no result: DYRK1A inh)
Cn1c(SCC(N)=O)nnc1-c1ccc(S(=O)(=O)N2CCCC2)cc1	CAL PDZ FP-2 42
Cc1ccc(S(=O)(=O)N2[C@@H](c3ccc(Cl)cc3)C(C(=O)O)=CC[C@H]2c2ccc(Cl)c(Cl)c2)cc1	ALR inh 88.5
CCCOC(=O)C(C)n1c(-c2ccccc2)nc2ccccc2c1=O (stereo not drawn)	ALR inh 91.3
COC(=O)c1ccsc1NS(=O)(=O)c1ccccc1	ALR inh 80 (no result: DYRK1A inh)
CCOC(=O)Cc1csc(NC(=O)c2ccc3ncsc3c2)n1	none
COc1ccccc1CN1C(=O)c2ccccc2C1C(=O)NC1CCC(C)CC1 (stereo not drawn)	ALR inh 82 (no result: DYRK1A inh)
Cn1c(=O)n(Cc2ccco2)c(=N)c2c3c(sc21)CCC3	ALR inh 76.5 (no result: CAL PDZ FP-2)
O=C(CC1Nc2cccc3cccc(c23)NC1=O)Nc1ccc(F)cc1 (stereo not drawn)	none (no result: CAL PDZ FP-2)
O=C(NC1CCCCC1)c1ccc([N+](=O)[O-])cc1	CAL PDZ FP-2 92.4 (no result: ALR inh)
Cc1nc(N2CCN(C)CC2)c2c(C)c(C(=O)Nc3ccc(C)c(F)c3)sc2n1	ALR inh 96.1
Cc1[nH]n(-c2ccccc2)c(=O)c1N=Nc1cccc([N+](=O)[O-])c1	none (no result: DYRK1A inh)
O=C(CCCn1cncn1)N1CCCC(Nc2ccc(F)cc2)C1 (stereo not drawn)	ALR inh 98
O=C(O)C1(Nc2ccccc2Cl)CCCC1	none (no result: ALR inh)
O=C(CCCn1c(=S)[nH]c2ccc(Br)cc2c1=O)NCc1ccccn1	none
CCOC(=O)c1ccc(NC(=S)N2CCN(C(=O)C3CCCO3)CC2)cc1 (stereo not drawn)	none
CC(C)c1ccc(NC2CCCN(C(=O)c3cccc(N4CCNC4=O)c3)C2)cc1 (stereo not drawn)	ALR inh 95
Cc1cc(NC(=O)c2ccoc2C)ccc1Br	ALR inh 89 (no result: DYRK1A inh)
CCCCn1c(N)c(N(CCOC)C(=O)C2CC(=O)N(c3cccc(SC)c3)C2)c(=O)[nH]c1=O (stereo not drawn)	none
O=c1cc(CO)oc(C(Nc2ccccn2)c2ccccc2Cl)c1O (stereo not drawn)	none (no result: ALR inh, CAL PDZ FP-2)
Cc1nc(CCNC(=O)C2CCC(=O)N(Cc3cccc(F)c3)C2)sc1C (stereo not drawn)	none
O=C(NCc1cccnc1)c1ccc2c(c1)N(Cc1ccccc1)CCS2	ALR inh 92.4
NCCNC(=O)c1c(O)c2cccc3c2n(c1=O)CCC3	none
CCOc1ccccc1CN1C(=O)NC2(CCCCCC2)C1=O	none
Cc1ccc(Cl)cc1NC(=S)NN	none (no result: DYRK1A inh)
CCc1nc(SCc2ccc(F)cc2)[nH]c(=O)c1C#N	ALR inh 98.2
COC1=C(Br)C(=O)c2ncccc2C1=O	none (no result: ALR inh, DYRK1A inh)
CNC(=S)NNC(=O)COc1ccc(C)c(C)c1	ALR inh 90
COc1ccccc1NC(=O)/C(=C\c1cccnc1)NC(=O)c1ccccc1	none
Cc1ccc(NC2CCCN(C(=O)c3ccoc3C)C2)cc1C (stereo not drawn)	ALR inh 98
Cc1ccccc1NC(=O)Cn1cnc2c(oc3ccccc32)c1=O	none
COc1ccccc1C(c1nnnn1CCc1ccccc1)N1CCN(c2ccccc2)CC1 (stereo not drawn)	none
O=C(CCNC(=O)c1ccccc1)OCC(=O)c1ccccc1	none
CNC(=O)c1cn2c3c(ccc(Cl)c3c1=O)OC(C)C2 (stereo not drawn)	none (no result: ALR inh)
O=C(N/C(=C/c1cccc([N+](=O)[O-])c1)C(=O)N1CCCCCC1)c1cccs1	none (no result: DYRK1A inh)
CC(=O)N1CCN(S(=O)(=O)c2ccc(C)cc2)C1C (stereo not drawn)	none
